Screening results (PubChem)
A selection: hits, their analogues and other compounds. The true share with any hit is near 3.9%.
HSF1 inh: HSF1 inhibition; NIH3T3-HGL HSE-luciferase, MG132-induced, luminescence 8 h; stronger effect = lower value; hit rate 0.77% among 300,000; AID 2098; activity change, negative = inhibition, % at 7.5 µM (by protocol);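 active = more than half of replicate wells show activity change below -50%, luminescence cut by over half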;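 also: luciferase reports HSF-1 transcriptional activity via heat shock element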
HSF1 activator: increases HSF-1 driven luciferase reporter signal; NIH3T3-HGL HSF-1 luciferase reporter, MG132, 8 h; 100% = twice DMSO control signal; activation, % at 9 µM; hit rate 1.7% among 300,000; AID 504408;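 active = mean replicate activation of at least 50% with a set share of replicates each reaching 50%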
HCV core dimer: blocks dimerization of HCV core protein; hit rate 0.33% among 300,000; inhibition, % at 5 µM; TR-FRET GST/Flag-core106 dimerization, 1536-well; AID 1899;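 active = inhibition above the mean of all tested compounds plus 3 SD, set per screening campaign, cut at about 45% in these data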
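Material: GST/Flag-tagged HCV core106 proteins. Incubation: 4 h, 22.5 °C incubation. Read-out basis: inhibition (%) from 671 over 617 nm ratio. Measured by: TR-FRET, excitation 340 nm, emission 617 and 671 nm.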
DNA FID counter-1: displaces DNA intercalator in HCV helicase counter-screen | DNA fluorescent intercalator displacement, fluorescence | inhibition, % at 7.9 µM | hit rate 0.17% among 290,000;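 also: higher means more ethidium bromide displaced from hairpin DNA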
HCV NS3 hel inh: blocks Hepatitis C virus NS3 helicase unwinding; NS3 helicase DNA unwinding, Cy5 molecular beacon fluorescence; inhibition, % at 10.9 µM; hit rate 0.56% among 290,000; AID 1800;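 active = inhibition above the mean of all tested compounds plus 3 SD, set per campaign, cut at about 35% in these data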
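Compound dosing – single dose, 10.9 µM nominal final, DMSO 0.8% final · System – NS3 helicase fragment of HCV · Buffer or medium – MOPS pH 6.5, MgCl2, DTT, Tween20, BSA · Signal – Cy5 beacon fluorescence read at start and 1 h · Also added – annealed dual-labelled DNA beacon duplex, ATP-started · Schedule – 1 h at 25 °C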
HSP90 refold inh: inhibitors of HSP90 luciferase refolding in rabbit reticulocyte lysate; luciferase refolding luminescence, 3 h; inhibition, % at 5.6 µM; hit rate 0.91% among 290,000; AID 1789;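 active = inhibition above the screen-wide mean plus 3 SD, computed separately per campaign, cut at about 16% in these data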;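 also: inhibitors lower the luminescence because luciferase stays unfolded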
NS3 helicase cf: confirmation of Hepatitis C virus NS3 helicase inhibitors. hit rate 31% among 1,600. NS3 helicase DNA unwinding, Cy5 molecular beacon fluorescence. shares compounds with HCV NS3 hel inh. inhibition, % at 10.9 µM;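 active = inhibition above the mean of all tested compounds plus 3 SD, cutoff set per campaign, cut at about 36% in these data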
DNA FID counter-2: displaces DNA intercalator in HCV helicase counter-screen; AID 1945; DNA fluorescent intercalator displacement, fluorescence; hit rate 4% among 1,600; inhibition, % at 7.9 µM; shares compounds with HCV NS3 hel inh;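 also: higher means more displacement of ethidium bromide from the DNA hairpin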
Hits are given with their value. Rule as the data show it, unless noted: active = inhibition above about 37%; inactive = the rest.

Screening CCC(=NCC1CCCO1)c1c(O)n(-c2ccc(OC)cc2)c(=O)[nH]c1=O (configuration not stated) returned HCV core dimer inactive, DNA FID counter-1 inactive, HCV NS3 hel inh inactive and HSP90 refold inh inactive.
Screening CN(C)[C@@H]1C(=O)C(C(N)=O)=C(O)[C@@]2(O)C(=O)C3=C(O)c4c(O)ccc(Cl)c4[C@@](C)(O)[C@H]3C[C@@H]12 returned HSF1 inh inactive, HSF1 activator inactive, HCV core dimer inactive, DNA FID counter-1 inactive, HCV NS3 hel inh 47.6, HSP90 refold inh inactive, NS3 helicase cf inactive and DNA FID counter-2 inactive.
Screening CCOc1ccccc1-n1c(O)c(C=Nc2ccc(N(CC)CC)cc2)c(=O)[nH]c1=O returned HSF1 inh inactive, HSF1 activator inactive, HCV core dimer inactive, DNA FID counter-1 inactive, HCV NS3 hel inh 54.2, HSP90 refold inh inactive, NS3 helicase cf inactive and DNA FID counter-2 inactive.
Cc1ccccc1-n1c(O)c(C=Nc2ccc3c(c2)OCO3)c(=O)[nH]c1=O was read as HSF1 inh inactive, HSF1 activator inactive, HCV core dimer inactive, DNA FID counter-1 inactive, HCV NS3 hel inh 36.7, HSP90 refold inh inactive, NS3 helicase cf inactive and DNA FID counter-2 inactive.
Screening CC(C)CCOC(=O)c1c(N)n(CC2CCCO2)c2nc3ccccc3nc12 (configuration not stated) returned HSF1 inh inactive, HSF1 activator inactive, HCV core dimer inactive, DNA FID counter-1 inactive, HCV NS3 hel inh inactive and HSP90 refold inh inactive.
`CN(C)[C@@H]1C(=O)C(C(N)=O)=C(O)[C@@]2(O)C(=O)C3=C(O)c4c(O)cccc4[C@@](C)(O)[C@H]3[C@H](O)[C@@H]12` gave HSF1 inh inactive, HSF1 activator inactive, HCV core dimer inactive, DNA FID counter-1 inactive, HCV NS3 hel inh 36.3, HSP90 refold inh inactive, NS3 helicase cf 96.8 and DNA FID counter-2 inactive.
